Assay results taken from the M2OR odorant receptor database.
Substitutions are numbered along the chain they refer to.

What was measured:
Settings in all cases: stereoisomer not certain
[1] = molecular target: T1, OR52I1 (Homo sapiens) (UniProt Q8NGK6)
T1 sequence (whole entry): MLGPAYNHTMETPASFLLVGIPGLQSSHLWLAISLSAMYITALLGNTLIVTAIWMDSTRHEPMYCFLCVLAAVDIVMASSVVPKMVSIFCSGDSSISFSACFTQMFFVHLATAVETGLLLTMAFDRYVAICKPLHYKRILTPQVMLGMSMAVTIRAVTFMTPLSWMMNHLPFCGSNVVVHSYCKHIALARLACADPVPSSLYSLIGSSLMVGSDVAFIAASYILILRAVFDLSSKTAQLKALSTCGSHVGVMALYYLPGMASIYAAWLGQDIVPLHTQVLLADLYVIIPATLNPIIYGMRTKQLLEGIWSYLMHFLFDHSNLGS
Outline: (§1)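 Assay methods differ from source to source, frequently being transient luciferase assays in mammalian cell lines. For each receptor–molecule pair, the label responsive (active) applies when the original authors judged the measured signal statistically different from baseline, and non-responsive (inactive) applies otherwise.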

[2] = molecular target: T2, OR52I2 (Homo sapiens) (UniProt Q8NH67)
T2 sequence (whole entry): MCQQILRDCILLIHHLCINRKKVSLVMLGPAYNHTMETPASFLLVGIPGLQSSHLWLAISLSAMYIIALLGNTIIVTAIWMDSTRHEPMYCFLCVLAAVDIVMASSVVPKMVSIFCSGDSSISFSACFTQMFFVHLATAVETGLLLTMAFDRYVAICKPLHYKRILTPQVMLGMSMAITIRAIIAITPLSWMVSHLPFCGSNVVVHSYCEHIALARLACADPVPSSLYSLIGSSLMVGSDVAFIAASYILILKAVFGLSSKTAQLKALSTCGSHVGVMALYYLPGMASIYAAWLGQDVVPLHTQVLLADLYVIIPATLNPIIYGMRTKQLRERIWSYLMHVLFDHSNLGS
Outline: as §1

[3] = molecular target: OR52J3 (Homo sapiens) (UniProt Q8NH60)
Sequence of OR52J3 (Homo sapiens) (Q8NH60 whole entry): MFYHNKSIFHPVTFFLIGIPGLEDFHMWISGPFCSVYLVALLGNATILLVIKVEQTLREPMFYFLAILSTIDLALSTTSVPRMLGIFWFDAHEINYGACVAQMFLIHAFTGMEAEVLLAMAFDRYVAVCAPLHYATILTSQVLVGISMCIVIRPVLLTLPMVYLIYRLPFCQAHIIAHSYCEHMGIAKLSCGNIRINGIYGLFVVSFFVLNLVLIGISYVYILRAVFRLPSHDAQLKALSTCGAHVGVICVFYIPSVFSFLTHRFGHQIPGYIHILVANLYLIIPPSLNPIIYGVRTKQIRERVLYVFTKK
Outline: as §1

[4] = molecular target: T3, OR52K1 (Homo sapiens) (UniProt Q8NGK4)
T3 sequence (whole entry): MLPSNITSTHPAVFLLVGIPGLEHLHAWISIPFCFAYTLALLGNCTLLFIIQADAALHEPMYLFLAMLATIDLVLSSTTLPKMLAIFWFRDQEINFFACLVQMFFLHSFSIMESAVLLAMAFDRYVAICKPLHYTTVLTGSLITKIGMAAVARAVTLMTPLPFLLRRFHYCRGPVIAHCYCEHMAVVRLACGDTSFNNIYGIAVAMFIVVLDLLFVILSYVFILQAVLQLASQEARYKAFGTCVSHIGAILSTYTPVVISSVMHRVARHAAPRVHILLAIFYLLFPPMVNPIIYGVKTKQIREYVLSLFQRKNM
Outline: as §1

[5] = molecular target: T4, OR52K2 (Homo sapiens) (UniProt Q8NGK3)
T4 sequence (whole entry): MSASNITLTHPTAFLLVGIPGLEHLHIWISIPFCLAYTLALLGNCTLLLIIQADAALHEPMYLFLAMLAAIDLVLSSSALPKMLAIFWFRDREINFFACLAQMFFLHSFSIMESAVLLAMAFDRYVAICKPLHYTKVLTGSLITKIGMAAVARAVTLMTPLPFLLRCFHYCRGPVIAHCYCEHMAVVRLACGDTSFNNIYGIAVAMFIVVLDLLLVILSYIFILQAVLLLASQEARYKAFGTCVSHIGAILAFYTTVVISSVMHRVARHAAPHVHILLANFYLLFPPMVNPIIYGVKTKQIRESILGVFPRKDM
Outline: as §1

[6] = molecular target: T5, OR52L1 (Homo sapiens) (UniProt Q8NGH7)
T5 sequence (whole entry): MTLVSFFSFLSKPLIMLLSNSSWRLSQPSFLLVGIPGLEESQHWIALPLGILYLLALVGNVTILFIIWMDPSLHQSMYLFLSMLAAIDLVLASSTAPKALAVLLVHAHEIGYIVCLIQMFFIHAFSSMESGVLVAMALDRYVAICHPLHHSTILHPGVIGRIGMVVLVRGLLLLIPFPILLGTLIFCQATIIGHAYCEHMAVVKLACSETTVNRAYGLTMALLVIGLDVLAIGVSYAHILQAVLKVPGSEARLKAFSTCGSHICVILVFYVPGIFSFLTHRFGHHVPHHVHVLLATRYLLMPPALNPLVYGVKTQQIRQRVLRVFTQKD
Outline: as §1

[7] = molecular target: T6, OR52M1 (Homo sapiens) (UniProt Q8NGK5)
T6 sequence (whole entry): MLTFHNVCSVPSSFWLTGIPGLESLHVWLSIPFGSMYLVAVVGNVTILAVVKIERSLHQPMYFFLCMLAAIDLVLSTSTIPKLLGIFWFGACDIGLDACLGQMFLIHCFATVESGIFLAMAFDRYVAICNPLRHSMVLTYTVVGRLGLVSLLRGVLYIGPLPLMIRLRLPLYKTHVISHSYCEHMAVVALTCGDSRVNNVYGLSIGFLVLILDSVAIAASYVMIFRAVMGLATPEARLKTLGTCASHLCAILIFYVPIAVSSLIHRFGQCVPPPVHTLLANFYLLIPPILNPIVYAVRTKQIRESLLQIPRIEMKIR
Outline: as §1

[8] = molecular target: T7, OR52N1 (Homo sapiens) (UniProt Q8NH53)
T7 sequence (whole entry): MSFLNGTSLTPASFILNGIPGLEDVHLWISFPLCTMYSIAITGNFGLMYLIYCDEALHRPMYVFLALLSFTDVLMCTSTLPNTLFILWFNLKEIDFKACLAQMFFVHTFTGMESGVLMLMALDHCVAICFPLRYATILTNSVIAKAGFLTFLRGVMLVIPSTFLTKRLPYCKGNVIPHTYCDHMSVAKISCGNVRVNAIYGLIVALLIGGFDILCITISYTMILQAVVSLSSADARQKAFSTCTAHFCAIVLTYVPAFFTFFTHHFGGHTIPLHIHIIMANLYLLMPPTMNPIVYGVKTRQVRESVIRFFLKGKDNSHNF
Outline: as §1

[9] = molecular target: T8, OR52N2 (Homo sapiens) (UniProt Q8NGI0)
T8 sequence (whole entry): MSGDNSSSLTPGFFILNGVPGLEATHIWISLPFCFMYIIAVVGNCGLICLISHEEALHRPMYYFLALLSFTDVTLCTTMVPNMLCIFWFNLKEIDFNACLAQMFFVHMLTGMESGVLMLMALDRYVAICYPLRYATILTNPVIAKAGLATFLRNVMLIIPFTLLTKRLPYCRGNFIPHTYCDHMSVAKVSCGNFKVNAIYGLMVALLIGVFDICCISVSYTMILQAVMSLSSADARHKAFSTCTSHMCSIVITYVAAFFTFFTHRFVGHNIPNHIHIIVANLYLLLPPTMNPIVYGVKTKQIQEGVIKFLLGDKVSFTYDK
Outline: as §1

[10] = molecular target: T9, OR52N4 (Homo sapiens) (UniProt Q8NGI2)
T9 sequence (whole entry): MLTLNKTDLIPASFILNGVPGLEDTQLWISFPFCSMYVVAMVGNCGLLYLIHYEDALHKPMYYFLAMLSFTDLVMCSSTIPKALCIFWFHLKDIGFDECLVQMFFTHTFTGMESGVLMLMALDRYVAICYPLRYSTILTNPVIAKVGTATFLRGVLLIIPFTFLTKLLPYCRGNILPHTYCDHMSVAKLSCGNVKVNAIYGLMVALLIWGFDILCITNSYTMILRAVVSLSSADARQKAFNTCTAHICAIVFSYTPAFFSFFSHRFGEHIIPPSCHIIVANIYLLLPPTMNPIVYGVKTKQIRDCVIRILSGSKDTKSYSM
Outline: as §1

[11] = molecular target: T10, OR52N5 (Homo sapiens) (UniProt Q8NH56)
T10 sequence (whole entry): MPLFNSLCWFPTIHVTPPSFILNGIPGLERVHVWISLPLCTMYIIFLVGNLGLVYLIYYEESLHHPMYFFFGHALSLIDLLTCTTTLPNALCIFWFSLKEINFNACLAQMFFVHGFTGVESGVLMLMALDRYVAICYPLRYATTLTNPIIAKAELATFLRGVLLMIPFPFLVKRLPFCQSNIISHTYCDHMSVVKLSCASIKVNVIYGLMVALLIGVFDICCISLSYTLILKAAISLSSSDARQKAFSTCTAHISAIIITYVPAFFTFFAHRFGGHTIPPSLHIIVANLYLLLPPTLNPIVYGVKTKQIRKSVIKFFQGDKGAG
Outline: as §1

[12] = molecular target: T11, OR52R1 (Homo sapiens) (UniProt Q8NGF1)
T11 sequence (whole entry): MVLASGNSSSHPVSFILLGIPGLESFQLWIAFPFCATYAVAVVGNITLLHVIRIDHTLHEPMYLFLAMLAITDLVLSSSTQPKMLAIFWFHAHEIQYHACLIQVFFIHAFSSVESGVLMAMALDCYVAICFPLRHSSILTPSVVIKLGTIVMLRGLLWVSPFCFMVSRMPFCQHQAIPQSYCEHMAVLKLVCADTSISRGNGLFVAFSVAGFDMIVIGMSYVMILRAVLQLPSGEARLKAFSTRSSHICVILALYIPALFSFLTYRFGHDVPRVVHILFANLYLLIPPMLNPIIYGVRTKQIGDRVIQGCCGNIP
Outline: as §1

[13] = molecular target: T12, OR52W1 (Homo sapiens) (UniProt Q6IF63)
T12 sequence (whole entry): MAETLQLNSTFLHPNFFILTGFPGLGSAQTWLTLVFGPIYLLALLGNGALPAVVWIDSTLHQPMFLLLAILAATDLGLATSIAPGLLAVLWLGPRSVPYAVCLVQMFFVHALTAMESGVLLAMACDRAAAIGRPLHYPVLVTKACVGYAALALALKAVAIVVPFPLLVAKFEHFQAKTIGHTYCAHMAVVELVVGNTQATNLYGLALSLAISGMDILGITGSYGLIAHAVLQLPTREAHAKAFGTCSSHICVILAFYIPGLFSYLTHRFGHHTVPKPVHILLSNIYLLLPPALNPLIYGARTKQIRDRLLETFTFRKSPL
Outline: as §1

[14] = molecular target: T13, OR56A1 (Homo sapiens) (UniProt Q8NGH5)
T13 sequence (whole entry): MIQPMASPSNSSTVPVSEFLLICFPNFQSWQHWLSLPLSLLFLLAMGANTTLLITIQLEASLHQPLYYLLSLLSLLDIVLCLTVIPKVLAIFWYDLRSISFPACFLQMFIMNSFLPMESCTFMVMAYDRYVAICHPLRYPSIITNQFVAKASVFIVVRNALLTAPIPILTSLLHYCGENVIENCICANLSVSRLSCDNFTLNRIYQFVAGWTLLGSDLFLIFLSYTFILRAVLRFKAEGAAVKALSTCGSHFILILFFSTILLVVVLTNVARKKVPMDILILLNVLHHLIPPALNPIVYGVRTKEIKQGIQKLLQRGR
Outline: as §1

[15] = molecular target: T14, OR56A3 (Homo sapiens) (UniProt Q8NH54)
T14 sequence (whole entry): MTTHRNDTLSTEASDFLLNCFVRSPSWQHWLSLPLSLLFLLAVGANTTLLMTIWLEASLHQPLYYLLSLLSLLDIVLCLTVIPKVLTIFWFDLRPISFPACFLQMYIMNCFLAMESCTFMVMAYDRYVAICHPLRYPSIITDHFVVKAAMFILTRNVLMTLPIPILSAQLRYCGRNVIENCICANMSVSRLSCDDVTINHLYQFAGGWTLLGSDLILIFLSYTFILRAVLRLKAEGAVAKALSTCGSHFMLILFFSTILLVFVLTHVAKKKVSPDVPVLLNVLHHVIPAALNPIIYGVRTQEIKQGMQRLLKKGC
Outline: as §1

[16] = molecular target: T15, OR56A5 (Homo sapiens) (UniProt P0C7T3)
T15 sequence (whole entry): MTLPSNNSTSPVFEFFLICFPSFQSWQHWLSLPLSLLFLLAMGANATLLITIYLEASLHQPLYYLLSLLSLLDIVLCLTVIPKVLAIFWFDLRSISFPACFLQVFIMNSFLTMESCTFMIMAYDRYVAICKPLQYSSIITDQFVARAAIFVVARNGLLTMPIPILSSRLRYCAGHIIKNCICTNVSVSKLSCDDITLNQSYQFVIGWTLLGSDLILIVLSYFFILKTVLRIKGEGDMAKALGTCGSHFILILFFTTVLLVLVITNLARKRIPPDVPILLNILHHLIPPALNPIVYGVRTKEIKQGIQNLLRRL
Outline: as §1

[17] = molecular target: T16, OR56B1 (Homo sapiens) (UniProt Q8NGI3)
T16 sequence (whole entry): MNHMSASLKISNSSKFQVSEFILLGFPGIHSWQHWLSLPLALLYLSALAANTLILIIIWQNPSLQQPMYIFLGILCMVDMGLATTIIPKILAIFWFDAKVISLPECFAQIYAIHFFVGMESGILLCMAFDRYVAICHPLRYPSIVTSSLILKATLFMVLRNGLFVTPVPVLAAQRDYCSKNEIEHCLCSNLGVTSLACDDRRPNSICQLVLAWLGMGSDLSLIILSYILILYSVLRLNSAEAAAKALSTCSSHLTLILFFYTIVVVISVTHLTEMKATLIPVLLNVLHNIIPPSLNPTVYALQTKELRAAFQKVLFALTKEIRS
Outline: as §1

[18] = molecular target: T17, OR52L1 (Homo sapiens) (UniProt Q8NGH7); remark: listed apart in the source
T17 sequence (whole entry): T5 sequence (whole entry) with R140C, R161C, T183K, R297W
Outline: as §1

[19] = molecular target: OR52Z1P (Homo sapiens) (UniProt P0C646)
Sequence of OR52Z1P (Homo sapiens) (P0C646 whole entry): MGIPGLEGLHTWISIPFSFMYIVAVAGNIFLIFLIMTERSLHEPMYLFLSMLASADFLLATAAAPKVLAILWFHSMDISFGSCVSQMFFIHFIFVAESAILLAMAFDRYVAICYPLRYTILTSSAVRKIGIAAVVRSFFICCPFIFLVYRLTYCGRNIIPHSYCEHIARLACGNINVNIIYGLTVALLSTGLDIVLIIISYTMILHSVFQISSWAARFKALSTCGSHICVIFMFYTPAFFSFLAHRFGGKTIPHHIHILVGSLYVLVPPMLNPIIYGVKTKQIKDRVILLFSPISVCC
Outline: as §1

[20] = molecular target: T18, OR56A4 (Homo sapiens) (UniProt Q8NGH8)
T18 sequence (whole entry): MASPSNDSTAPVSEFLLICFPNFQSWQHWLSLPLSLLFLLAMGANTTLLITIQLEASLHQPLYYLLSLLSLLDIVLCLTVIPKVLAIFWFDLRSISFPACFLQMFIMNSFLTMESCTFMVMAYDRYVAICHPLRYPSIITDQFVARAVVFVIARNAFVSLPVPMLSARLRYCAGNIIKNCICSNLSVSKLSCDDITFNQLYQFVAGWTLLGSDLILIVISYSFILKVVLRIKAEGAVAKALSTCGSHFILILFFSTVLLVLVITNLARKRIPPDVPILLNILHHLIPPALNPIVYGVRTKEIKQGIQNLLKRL
Outline: as §1

Measured: odorant receptor agonist call

CCC1OC(=O)C(O)=C1C (stereo unspecified)
not listed: [18] | [19] | [20]
inactive: all other assays above

CC1CCCCCCCCCCCCC(=O)C1 (stereo unspecified)
not listed: [6]
inactive: all other assays above

CC1=C(O)C(=O)OC1C (stereo unspecified)
not listed: [18] | [19] | [20]
inactive: all other assays above

CCCCCC(S)C(C)CO (stereo unspecified)
not listed: [6] | [19]
inactive: all other assays above
